# This is a sample that favours compounds with a hit; in the whole collection about 4.6% have one here.
# CHO parental Ca = ATP-evoked calcium signal inhibitors, parental CHO, primary screen, counter-screen for OX1R antagonist project, cell-based, fluorescence, Fluo-8 calcium dye. 330,000 tested, 0.63% active. inhibition, % at 5.6 µM. parental CHO-K1, ATP-induced calcium, Fluo-8 fluorescence. AID 463079, 2010;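 active = inhibition above that plate's mean sample inhibition plus 3 SD, cut at about 26% in these data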;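 note: 0% = ATP-challenged DMSO wells and 100% = DMSO wells without ATP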
#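 Test system: parental CHO cells; detection: calcium-sensitive Fluo-8 fluorescence; evaluation: percent inhibition of calcium signal; also added: ATP as calcium-mobilizing challenge; repeats: one well per compound; control set: ATP-challenged DMSO wells low, unchallenged DMSO wells high; compound: single nominal dose of 5.6 µM per compound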
# TAAR1 antag = human TAAR1 antagonists, primary screen, Fluo-8 calcium fluorescence, CHO RD-HGA16 cells; inhibition, % at 3 µM; AID 624466, 2012; 360,000 tested, 1.5% active; antagonist;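 active = inhibition above a per-plate cutoff, the mean inhibition of test compounds on that plate plus 3 SD, cut at about 49% in these data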;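 note: 0% = DMSO plus EC80 beta-PEA response and 100% = DMSO alone without agonist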
# Target sequence (Q96RJ0 whole entry, looked up): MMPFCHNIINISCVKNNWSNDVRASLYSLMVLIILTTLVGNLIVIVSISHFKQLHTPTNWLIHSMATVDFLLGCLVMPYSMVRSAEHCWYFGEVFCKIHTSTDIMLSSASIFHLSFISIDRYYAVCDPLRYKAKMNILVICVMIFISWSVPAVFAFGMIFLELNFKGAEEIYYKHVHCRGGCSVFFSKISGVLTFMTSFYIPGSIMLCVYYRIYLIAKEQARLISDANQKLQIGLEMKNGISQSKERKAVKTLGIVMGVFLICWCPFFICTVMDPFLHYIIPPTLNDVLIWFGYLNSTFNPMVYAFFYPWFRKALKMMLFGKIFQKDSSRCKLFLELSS
#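 Test system: hTAAR1-expressing CHO RD-HGA16 cells, Gα16-coupled; Probe or stimulus: EC80 β-phenethylamine stimulus; Compound dosing: single nominal final test compound concentration of 3 µM; Timing: 140 s kinetic read after compound, 140 s after agonist; Signal: Fluo-8 calcium-sensitive fluorescence; Measure: % inhibition of agonist calcium response; Controls: DMSO and EC80 PEA controls.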
# OX1R antag-1 = OX1R (HCRTR1) antagonists, primary screen, fluorescence, CHO/OX1R cells, Fluo-8 calcium, orexin A | AID 434989, 2010 | 330,000 tested, 0.43% active | Orexin/Hypocretin receptor type 1 (Homo sapiens), O43613 | Fluo-8 calcium fluorescence | inhibition, % at 5 µM;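 active = inhibition above its plate's threshold, mean inhibition of all tested compounds on the plate plus 3 SD, cut at about 37% in these data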;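 note: 0% = orexin A challenge wells and 100% = SB-334867-A antagonist wells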
# OX1R antag-2 = antagonists of human orexin 1 receptor (OX1R); inhibition, % at 6.6 µM; AID 485270, 2010; Orexin/Hypocretin receptor type 1 (Homo sapiens), O43613; 330,000 tested, 1.8% active; OX1R-expressing cells, FRET antagonist read-out; in the data active = inhibition mostly above about 38%, no sharp cut-off; inactive = mostly below about 40%;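 note: 0% = agonist challenge alone and 100% = reference antagonist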
# GPR7 antag = GPR7 receptor antagonists, primary screen, cell-based, fluorescence, single concentration. GPR7-expressing cells, fluorescence antagonist assay. 290,000 tested, 1.1% active. AID 1861, 2009. Neuropeptides B/W receptor type 1 (Homo sapiens), P48145. inhibition, % at 4.4 µM; in the data active = inhibition above about 16%, passing the limit was not always enough;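 note: cells stimulated with the agonist NPW; 0% = agonist with vehicle and 100% = vehicle without agonist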
# Target sequence (P48145 whole entry, looked up): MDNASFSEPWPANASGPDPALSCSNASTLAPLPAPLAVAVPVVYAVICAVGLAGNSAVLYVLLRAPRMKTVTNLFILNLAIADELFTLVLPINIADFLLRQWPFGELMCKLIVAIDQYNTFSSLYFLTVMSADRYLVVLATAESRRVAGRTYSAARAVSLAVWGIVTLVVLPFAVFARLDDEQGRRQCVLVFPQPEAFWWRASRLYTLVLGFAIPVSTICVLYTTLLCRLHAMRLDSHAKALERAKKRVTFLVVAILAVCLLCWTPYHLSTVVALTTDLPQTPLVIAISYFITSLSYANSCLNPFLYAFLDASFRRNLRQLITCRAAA
# TAAR1 agonist = human TAAR1 agonists, primary screen, Fluo-8 calcium fluorescence, CHO RD-HGA16 cells; 360,000 tested, 0.99% active; Trace amine-associated receptor 1 (Homo sapiens), Q96RJ0; activation, % at 3 µM; vehicle wells 0%, saturating PEA agonist 100%;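 active = activation above the mean activation of all test compounds in the run plus 3 SD, cut at about 38% in these data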
#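 test system = CHO RD-HGA16 cells carrying human TAAR1 plus Gα16 | schedule = 17-24 h seeding, 75 min 37 °C dye, 30 min RT | compound dosing = 3 µM single concentration | control set = DMSO and PEA EC100 | replicates = n 1 | signal = Fluo-8 fluorescence, 5 s baseline then 140 s kinetic read | measure = percent activation vs PEA EC100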
# The depositor's hits bear a star; x = not tested or not shown.
SMILES,CHO parental Ca,TAAR1 antag,OX1R antag-1,OX1R antag-2,GPR7 antag,TAAR1 agonist
CCOc1cccc2cc(-c3nnc(NCc4ccco4)s3)c(=O)oc12,-13,25,-1,46*,4,4
CC(C)Cc1ccc(C(C)CC2=CCC(CN(C)C)C2=O)cc1 (stereo unspecified),x,51*,x,x,x,3
Cn1c2ccccc2c(=O)c2cc(NCCCN3CCOCC3)ccc21,-28,-15,-21,59*,x,6
COc1ccc(-c2ccc(C(=O)Nc3ccc(Cl)cc3)c3occc23)c(C)c1,x,5,x,x,x,1
O=C(/C=C/c1ccco1)Nc1ccc2nn(-c3ccccc3)nc2c1,6,-2,18,77*,3,0
O=C(NCCS(=O)(=O)NCc1ccccc1Cl)c1ccc2c(c1)OCO2,-13,-19,-3,5,x,1
c1ccc(-c2ccccc2OCCOCCN2CCc3ccccc3C2)cc1,-23,14,-23,18,16*,15
O=C1NC(=Nc2ccccc2)c2ccc([N+](=O)[O-])cc21,-4,-6,-5,74*,-4,0
COc1ccc(N2C(=O)CC(N(CCc3ccccc3)C(=O)c3ccccc3)C2=O)cc1 (stereo unspecified),-23,-2,-34,0,-9,2
COc1ccc(OC)c(NS(=O)(=O)c2ccc(Br)s2)c1,38*,x,-3,33,-1,x
COc1ccc(OCCSc2nnc(CCNC(=O)c3ccc(Cl)c(Cl)c3)n2C)cc1,-27,-4,7,24,-4,14
Cc1ccccc1OCC(=O)Nc1ccc(N2CCN(S(C)(=O)=O)CC2)cc1,0,-6,1,20,19,13
Cc1ccc(C(=O)Nc2ccc(C(=O)N/N=C/c3ccccn3)cc2)cc1,35*,32,20,22,-10,4
COc1ccc(CCNc2nc(C)nc3c2oc2ccccc23)cc1OC,58*,49*,31,54*,13,13
Cc1nn(Cc2ccc(Cl)cc2Cl)c(Cl)c1/C=N/NC(=O)CNc1cccc(C(F)(F)F)c1,-12,x,-1,0,-1,x
COc1ccc(/C=C/C(=O)NC(=S)Nc2cc([N+](=O)[O-])ccc2O)cc1OC,-19,14,-6,60*,-2,8
Cc1ccc(S(=O)(=O)NCCOc2nc(N(C)C)nc(N3CCOCC3)n2)cc1,-23,6,-1,48*,-9,9
CC(C)Oc1ccc(C(=O)NC2=NCCS2)cc1,-6,-7,-15,35,-3,1
Cc1ccc(CN2CCSc3ccc(C(=O)N4CCOCC4)cc32)cc1,-30,x,-36,15,-17,x
N#CCCN(C(=O)COC(=O)c1ccc2ccccc2n1)c1ccccc1,-9,2,-11,7,x,13
Cc1cc(=O)oc2cc(NC(=O)c3c(Cl)cnn3C)ccc12,-6,-15,-13,61*,-3,5
CCOC(=O)C1=C(COC(=O)/C=C/c2ccc(OC)cc2)NC(=O)NC1C (stereo unspecified),x,43,x,x,x,13
O=C(Nc1ccc(Cl)cc1)OCc1ccccn1,40*,12,20,21,3,9
CNC(=O)C[C@H]1C(=O)N(c2ccc(Br)cc2)C[C@@H]1CSC,x,4,x,x,x,4
CCCSc1nnc2nc3c(nn12)c1ccccc1n3C,1,-22,2,66*,-2,-3
SMILES,CHO parental Ca,TAAR1 antag,OX1R antag-1,OX1R antag-2,GPR7 antag,TAAR1 agonist
NC(CCc1ccccc1)c1csc(NC(=O)Nc2cccc(Cl)c2)n1 (stereo unspecified),x,46,x,x,x,39*
CC(=O)Nc1sc(N/N=C\c2ccccc2F)nc1-c1cccs1,-13,-10,-7,33,-6,0
Cc1ccc(NC(=O)Cn2c(C)cc(C)c(C#N)c2=O)c(Cl)c1,-10,4,-19,17,-3,11
C=CCn1c(-c2ccc(S(=O)(=O)N3CCOCC3)cc2)csc1=Nc1ccccc1,39*,20,4,19,-6,8
COc1cc2c(cc1NC(=O)COC(=O)c1ccc(C(C)(C)C)cc1)oc1ccccc12,-2,7,7,-3,-9,4
COc1ccc(CNC(=O)C(C)N2C(=O)NC(c3ccccc3)(c3ccccc3)C2=O)cc1 (stereo unspecified),-33,-1,16,35*,x,19
C[C@H](NC(=O)c1nc[nH]c1C(=O)N1CCN(c2ccccc2)CC1)C(=O)OC(C)(C)C,-16,0,-15,30,x,2
C/C(=N\NC(=O)C1CC1)c1ccc(N2CCOCC2)cc1,16,-2,0,16,17*,1
O=C(Nc1cccc(C(F)(F)F)c1)c1cc(-c2ccc(F)cc2)on1,58*,8,-19,10,-18,8
Cc1nc2c(sc(=S)n2Cc2ccco2)c(=O)n1CC(=O)Nc1ccccc1,-5,-13,-14,16,-10,1
CCC(CO)[n+]1c(C)cc(/C=C2\Sc3ccccc3N2Cc2ccccc2)cc1C (stereo unspecified),41*,6,17,15,0,5
CSc1ccc(CN2CCSCC2)cc1,x,-4,x,x,-16,2
Cc1cc(CNC(=O)CC2C(=O)NCCN2Cc2ccccc2C(F)(F)F)nn1C (stereo unspecified),-5,-9,-19,8,-5,0
O=C(C1CCC(=O)N(C2CC2)C1)N1CCC(Oc2ccccc2F)CC1 (stereo unspecified),-2,-10,10,2,-9,0
COc1ccccc1NC(=O)COC(=O)c1oc2ccccc2c1C,-30,4,-1,51*,0,-1
CC(C)(C)OC(=O)N1CCC(C(=O)Nc2ccc(C(=O)N3CCOCC3)cc2)CC1,-1,5,5,-2,x,3
COc1ccc(Nc2nc3ccccc3nc2-n2nc(C)cc2C)cc1,-15,-15,-10,4,-1,7
CC(=O)N1CCN(C(=S)c2ccc([N+](=O)[O-])cc2)CC1,1,1,-9,76,-17,4
CCOC(=O)c1cc([N+](=O)[O-])sc1NC(=O)CC,-8,-10,-14,61*,-8,-2
Cc1cccc2c1-c1sc(C(=O)Nc3cccnc3)cc1CO2,-28,19,34,56*,3,5
O=C(NCCN1CCOCC1)c1ccc(Cl)c([N+](=O)[O-])c1,-5,-7,-8,12,-11,11
C=C[C@H]1C(O[C@@H]2O[C@H](CO)[C@@H](O)[C@H](O)[C@H]2O)OC=C2C(=O)N3CCc4cc(OC)c(O)cc4[C@H]3C[C@H]21 (stereo partly specified),-1,-7,0,4,x,0

# High-throughput results (PubChem BioAssay)
